Test results from ChEMBL document CHEMBL1123350, “Synthesis and beta-adrenergic receptor blocking potency of 1-(substituted amino)-3-(4-indolyloxy)propan-2-ols” (J Med Chem, 1986).

Assays:
[1] = Distribution coefficient value of the compound; type: physicochemical; conditions: octanol/water
Summary of the method: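 Shake-flask partition between 0.1 M potassium phosphate pH 7.4 and 1-octanol, each phase presaturated with the other. Compound at 0.1–1.0 mg/mL in buffer, shaken 30 min, left 10 min, spun 600g 10 min at room temperature. Aqueous-phase absorbance read before and after partition at a per-compound wavelength. D = (Aorig−Aextr)/(Aextr·f), with f the octanol:buffer volume ratio. Run twice.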

Rattus norvegicus = species: Rattus norvegicus; assay: Hill coefficient value assayed against rat beta adrenergic receptor
Summary of the method: (§1)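 Male Sprague–Dawley rat cortex or cerebellum membranes, washed in HEPES–EDTA pH 7.5 and resuspended in NaCl–Tris–MgCl2 pH 7.5. Bound ligand collected by filtration and gamma-counted; isoproterenol 25 μM defines nonspecific binding. IC50 and Hill n by nonlinear regression; Ki by Cheng–Prusoff for the eutomer. Run at least twice.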

[2] = In vitro for binding affinity against beta adrenergic receptor in rat cerebellum; type: tissue-based; summary of the method: as §1
[3] = In vitro for binding affinity against beta adrenergic receptor in rat cortex; summary of the method: as §1

| SMILES | logD [1] | Hill coefficient (Rattus norvegicus) | Ki [2] [nM] | Ki [3] [nM] |
| --- | --- | --- | --- | --- |
| Nc1ccc(CCNCC(O)COc2cccc3[nH]ccc23)cc1 (stereo not given) | 0.3 | > 0.9 | 22 | 25 |
| O=[N+]([O-])c1ccc(CCNCC(O)COc2cccc3[nH]ccc23)cc1 (stereo not given) | 1.5 | > 0.9 | 8 | 5 |
| OC(CNCc1ccc(F)cc1)COc1cccc2[nH]ccc12 (stereo not given) | 1.9 | > 0.9 | 80 | 125 |
| OC(CNCCc1ccc(Cl)c(Cl)c1)COc1cccc2[nH]ccc12 (stereo not given) | 2.5 | > 0.9 | 11 | 6 |
| CC(C)NCC(O)COc1cccc2[nH]ccc12 (stereo not given) [PINDOLOL] | -0.3 | > 0.9 | 1 | 1 |
| CC(C)(CO)NCC(O)COc1cccc2[nH]ccc12 (stereo not given) | -0.6 | > 0.9 | 2 | 2 |
| OC(CNCCc1ccccc1)COc1cccc2[nH]ccc12 (stereo not given) | 1.7 | > 0.9 | 4 | 5 |
| OC(CNCc1ccccc1F)COc1cccc2[nH]ccc12 (stereo not given) | 2 | > 0.9 | 45 | 60 |
| COc1ccc(CCNCC(O)COc2cccc3[nH]ccc23)cc1OC (stereo not given) | 1.1 | > 0.9 | 7 | 3 |
| OC(CNCCc1ccc(F)cc1)COc1cccc2[nH]ccc12 (stereo not given) | 2 | > 0.9 | 4 | 5 |
